{"source": "ChEMBL document CHEMBL1687733", "about": "“Topoisomerase I gene mutations at F270 in the large subunit and N184 in the small subunit contribute to the resistance mechanism of the unicellular parasite Leishmania donovani towards 3,3'-diindolylmethane” (Antimicrob Agents Chemother, 2009)", "key": {"[1]": {"test_system": "T1, DNA topoisomerase I (Leishmania donovani (strain BPK282A1)), E9BRC0 [K430N]", "T1 sequence (whole entry)": "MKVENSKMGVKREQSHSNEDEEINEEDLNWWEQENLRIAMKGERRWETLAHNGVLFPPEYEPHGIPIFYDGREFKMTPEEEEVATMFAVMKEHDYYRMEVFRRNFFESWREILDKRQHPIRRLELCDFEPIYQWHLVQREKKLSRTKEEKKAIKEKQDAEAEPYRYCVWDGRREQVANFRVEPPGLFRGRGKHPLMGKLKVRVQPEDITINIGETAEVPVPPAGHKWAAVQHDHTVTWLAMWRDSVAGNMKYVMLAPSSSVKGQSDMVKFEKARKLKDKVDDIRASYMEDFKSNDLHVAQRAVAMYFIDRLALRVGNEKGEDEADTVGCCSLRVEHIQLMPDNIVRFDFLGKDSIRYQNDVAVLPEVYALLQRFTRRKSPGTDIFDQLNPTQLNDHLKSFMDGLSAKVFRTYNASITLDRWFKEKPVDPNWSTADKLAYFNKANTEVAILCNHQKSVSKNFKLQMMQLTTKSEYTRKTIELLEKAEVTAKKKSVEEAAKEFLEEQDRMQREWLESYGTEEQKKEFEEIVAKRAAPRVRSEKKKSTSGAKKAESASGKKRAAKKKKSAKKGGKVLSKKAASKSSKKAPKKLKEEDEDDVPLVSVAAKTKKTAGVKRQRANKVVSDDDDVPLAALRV", "experiment": "Effect on recombinant drug-resistant Leishmania donovani LdDR50 topoisomerase 1b large subunit K430N mutant-mediated cleavage of 25-mer duplex oligonucleotide at 20 uM after 30 mins by PAGE analysis", "summary_of_the_method": "(§1)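 5′-32P-labelled 25-mer duplex (10 nM) incubated with reconstituted mutant enzyme (0.2 μM, 20-fold molar excess) and DIM 5–20 μM for 30 min (Methods 37°C; legend 23°C). Stopped with SDS, trypsin-treated, resolved on 12% denaturing polyacrylamide-urea gel; cleaved 12-mer detected by autoradiography.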"}, "Leishmania donovani [2]": {"test_system": "Leishmania donovani", "experiment": "Drug uptake in wild type Leishmania donovani AG83 at 20 uM after 30 mins by spectrophotometric analysis", "type": "ADME, organism-based", "details": "in vivo, 0.5 h", "summary_of_the_method": "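Log-phase promastigotes at 3 × 10^7 cells/ml with 20 μM DIM at 22°C; aliquots at 1, 5, 10, 20 and 30 min washed three times in ice-cold PBS pH 7.4 with 0.01 N HCl, sonicated. Cell-associated DIM quantified by equilibrium dialysis and absorbance at 280 nm; three experiments in duplicate.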"}, "[3]": {"target": "DNA topoisomerase type IB small subunit (Leishmania donovani (strain BPK282A1), UniProt E9B7X3, N184S)", "experiment": "Binding affinity to recombinant drug-resistant Leishmania donovani LdDR50 topoisomerase 1b small subunit N184S mutant after 24 hrs by equilibrium dialysis method", "summary_of_the_method": "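Recombinant His-tagged subunits expressed in E. coli BL21(DE3) pLysS, purified on Ni-NTA then phosphocellulose, reconstituted 1:1. Enzyme 200 μM with DIM 1–20 μM in 20 mM Tris-HCl pH 7.5, 50 mM NaCl, 10 mM MgCl2 for 30 min at 37°C, then dialysed (12–14 kDa cutoff) 24 h at 25°C. Free DIM measured by absorbance (ε 6.6 × 10^4 M−1); KD from saturation plot.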"}, "[4]": {"test_system": "T2, Leishmania donovani [F270L]", "T2 sequence (whole entry)": "T1 sequence (whole entry) with F270L, N430K", "experiment": "Inhibition of recombinant drug-resistant Leishmania donovani LdDR50 topoisomerase 1b wild type small subunit and large subunit F270L mutant-mediated relaxation of supercoiled pBluescript SK(+) DNA at up to 50 uM after 30 mins using ethidium bromide staining", "summary_of_the_method": "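Reconstituted recombinant enzyme (30 fmol) with 90 fmol supercoiled pBluescript SK(+) DNA (3:1 DNA:enzyme), 30 min at 37°C with DIM (1–50 μM for fully mutant enzyme; 10 μM for single-site mutants); 4% DMSO vehicle control. Products on 1% agarose, ethidium bromide (0.5 μg/ml) stained; supercoiled monomer band quantified.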"}, "[5]": {"test_system": "T3, DNA topoisomerase type IB small subunit (Leishmania donovani (strain BPK282A1)), E9B7X3 [N184S]", "T3 sequence (whole entry)": "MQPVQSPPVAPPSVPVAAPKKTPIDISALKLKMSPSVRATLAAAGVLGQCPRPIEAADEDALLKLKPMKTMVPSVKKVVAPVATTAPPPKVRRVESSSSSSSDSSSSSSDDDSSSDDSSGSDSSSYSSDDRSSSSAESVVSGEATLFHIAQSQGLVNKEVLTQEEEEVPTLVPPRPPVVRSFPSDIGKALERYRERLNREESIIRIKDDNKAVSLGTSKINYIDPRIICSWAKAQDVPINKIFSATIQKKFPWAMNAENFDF", "experiment": "Effect on recombinant drug-resistant Leishmania donovani LdDR50 topoisomerase 1b small subunit N184S mutant-mediated cleavage of 25-mer duplex oligonucleotide at 5 uM after 30 mins by PAGE analysis", "summary_of_the_method": "as §1"}, "Leishmania donovani [6]": {"test_system": "Leishmania donovani", "experiment": "Antimicrobial activity against wild type Leishmania donovani AG83 transfected with drug-resistant Leishmania donovani LdDR50 topoisomerase 1 F270L, K430N mutant in large subunit and N184S mutant in small subunit assessed as inhibition of parasite growth at 20 uM after 24 hrs by MTT assay", "type": "functional, organism-based", "summary_of_the_method": "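WT promastigotes transfected by electroporation with mutant large-subunit (pXG-HYG, hygromycin selection) and/or small-subunit (pXG-GFP2+, G418 selection) topoisomerase I genes. Grown with DIM 1–20 μM for 24 h; MTT read-out, growth as % of optical density of untreated WT parasites.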"}, "Leishmania donovani [7]": {"test_system": "Leishmania donovani", "experiment": "Effect on recombinant wild type Leishmania donovani AG83 topoisomerase 1b-mediated cleavage of 25-mer duplex oligonucleotide at 20 uM after 30 mins by PAGE analysis", "summary_of_the_method": "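The 5′-32P-labelled 25-mer duplex (10 nM) was incubated with 0.2 μM reconstituted WT His-tagged enzyme, a 20-fold molar enzyme excess. DIM was 0 or 5–20 μM, for 30 min. Reactions were stopped with SDS, trypsinised, and run on 12% denaturing polyacrylamide-urea gel with autoradiography. Read-out was the 12-mer cleaved product.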"}}, "note": "Substitutions are numbered along the chain they refer to. The source made the active and inactive calls."}
{"smiles": "c1ccc2c(Cc3c[nH]c4ccccc34)c[nH]c2c1", "note": "[ARUNDINE]", "values": [{"measurement": "Activity", "setting": "[1]", "value": "Active"}, {"measurement": "Drug uptake", "setting": "Leishmania donovani [2]", "value": "Active"}, {"measurement": "Kd", "setting": "[3]", "value": 380, "unit": "µM"}, {"measurement": "inhibition", "setting": "[4]", "value": "inactive"}, {"measurement": "Activity", "setting": "[5]", "value": "inactive"}, {"measurement": "Activity", "setting": "Leishmania donovani [6]", "value": "inactive"}, {"measurement": "Activity", "setting": "Leishmania donovani [7]", "value": "Active"}]}
